# Source: ChEMBL document CHEMBL3817745, “Structure-Activity Relationship for the 4(3H)-Quinazolinone Antibacterials” (J Med Chem, 2016)
# Key:
# [1] = system: Staphylococcus aureus; assay: Antibacterial activity against methicillin-susceptible Staphylococcus aureus ATCC 29213 incubated for 16 to 20 hrs by microdilution method; assay type: functional
# [2] = system: Bacillus cereus; assay: Antibacterial activity against Bacillus cereus ATCC 13061 incubated for 16 to 20 hrs by microdilution method; assay type: functional
# Procedure, shortened: (§1)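 CLSI broth microdilution. 2-fold serial dilutions were made in cation-adjusted Mueller–Hinton broth, with 5% lysed horse blood added for Streptococcus strains, in triplicate. Inoculum 5×10^5 CFU/mL. Plates incubated 36 °C for 16–20 h. MIC taken as the lowest concentration visibly inhibiting growth.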
# [3] = system: Staphylococcus aureus; assay: Antibacterial activity against mecA-positive multidrug resistant Staphylococcus aureus NRS120 incubated for 16 to 20 hrs by microdilution method; assay type: functional
# [4] = system: Acinetobacter baumannii; assay: Antibacterial activity against Acinetobacter baumannii ATCC 17961 incubated for 16 to 20 hrs by microdilution method; assay type: functional; procedure, shortened: as §1
# [5] = system: Escherichia coli; assay: Antibacterial activity against Escherichia coli ATCC 25922 incubated for 16 to 20 hrs by microdilution method; assay type: functional; procedure, shortened: as §1
# [6] = system: Staphylococcus aureus; assay: Antibacterial activity against methicillin-resistant Staphylococcus aureus NRS70 incubated for 16 to 20 hrs by microdilution method; assay type: functional
# [7] = system: Staphylococcus aureus; assay: Antibacterial activity against mecA-positive multidrug resistant Staphylococcus aureus COL NRS100 incubated for 16 to 20 hrs by microdilution method; assay type: functional
# [8] = system: Staphylococcus aureus; assay: […] activity against methicillin-susceptible Staphylococcus aureus ATCC 29213; assay type: functional; conditions: read-out: MBC99.9
# [9] = system: Streptococcus pyogenes; assay: Antibacterial activity against Streptococcus pyogenes ATCC 49399 incubated for 16 to 20 hrs by microdilution method; assay type: functional; procedure, shortened: as §1
# [10] = system: Staphylococcus aureus; assay: Bactericidal activity against methicillin-susceptible Staphylococcus aureus ATCC 29213 assessed as bacterial count at >=1 ug/ml (reference value: 1x10^6 CFU/ml); assay type: functional
# [11] = system: Mus musculus; assay: AUC (0 to last) in ICR mouse peritonitis model infected with methicillin resistant Staphylococcus aureus ATCC 27660 at 10 mg/kg, iv administered as single dose measured up to 8 hrs by UPLC analysis; assay type: ADME, organism-based; set-up: dose 10 mg/kg, time 0 - last, route intravenous; conditions: in vivo, 8 h
# Procedure, shortened: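 Fast PK: female ICR mice (n = 2 per time point) given single tail-vein iv injection at 5, 10 or 20 mg/kg in 25% DMSO/65% propylene glycol/10% water (2.5, 5 or 10 mg/mL); terminal cardiac blood at 5 min, 40 min, 2, 4, 8 h; plasma analysed by UPLC with internal standard calibration.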
# [12] = system: Staphylococcus epidermidis; assay: Antibacterial activity against Staphylococcus epidermidis ATCC 35547 incubated for 16 to 20 hrs by microdilution method; assay type: functional; procedure, shortened: as §1
# [13] = system: HepG2; assay: Cytotoxicity against human HepG2 cells incubated for 16 hrs by XTT assay; assay type: cell-based; conditions: HepG2, 16 h
# Procedure, shortened: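 HepG2 cells were tested with an XTT viability read-out, in triplicate. IC50 was obtained by nonlinear regression.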
# [14] = system: Klebsiella pneumoniae; assay: Antibacterial activity against Klebsiella pneumoniae ATCC 700603 incubated for 16 to 20 hrs by microdilution method; assay type: functional; procedure, shortened: as §1
# [15] = system: Staphylococcus aureus; assay: Antibacterial activity against mecA-positive methicillin/oxacillin/tetracycline-resistant Staphylococcus aureus ATCC 27660 incubated for 16 to 20 hrs by microdilution method; assay type: functional
# [16] = system: Bacillus licheniformis; assay: Antibacterial activity against Bacillus licheniformis ATCC 12759 incubated for 16 to 20 hrs by microdilution method; assay type: functional; procedure, shortened: as §1
# [17] = system: Staphylococcus aureus; assay: Antibacterial activity against vancomycin/methicillin-resistant Staphylococcus aureus VRS1 clinical isolate incubated for 16 to 20 hrs by microdilution method; assay type: functional
# [18] = system: Enterococcus faecalis; assay: Antibacterial activity against vancomycin-resistant Enterococcus faecalis 99 clinical isolate incubated for 16 to 20 hrs by microdilution method; assay type: functional
# [19] = system: Enterococcus faecium; assay: Antibacterial activity against Enterococcus faecium NCTC 7171 incubated for 16 to 20 hrs by microdilution method; assay type: functional; procedure, shortened: as §1
# [20] = system: Pseudomonas aeruginosa; assay: Antibacterial activity against Pseudomonas aeruginosa […] incubated for 16 to 20 hrs by microdilution method; assay type: functional; procedure, shortened: as §1
# [21] = system: Klebsiella aerogenes; assay: Antibacterial activity against Enterobacter aerogenes ATCC 35029 incubated for 16 to 20 hrs by microdilution method; assay type: functional; procedure, shortened: as §1
# [22] = Hemolytic activity against human RBC at 64 ug/ml relative to control; assay type: ADME, cell-based, Erythrocyte; conditions: erythrocyte
# Procedure, shortened: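 Hemolysis was measured at a fixed 64 μg/mL on a 10% red-cell suspension from heparinized human blood. Triton-X served as the positive control, and results are given as percent hemolysis.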
# [23] = system: Enterococcus faecalis; assay: Antibacterial activity against methicillin-susceptible Enterococcus faecalis ATCC 29212 incubated for 16 to 20 hrs by microdilution method; assay type: functional; procedure, shortened: as §1
# [24] = system: Staphylococcus aureus; assay: Antibacterial activity against methicillin resistant Staphylococcus aureus ATCC 27660 infected in ICR mouse model of peritonitis assessed as mouse survival at 5 mg/kg, iv administered at 30 mins and 4.5 hrs post infection measured for 48 hrs relative to control; assay type: functional
# [25] = system: Staphylococcus aureus; assay: […] activity against methicillin-resistant Staphylococcus aureus NRS70; assay type: functional; conditions: read-out: MBC99.9
# [26] = Protein binding in human plasma at 20 uM after 2 hrs by UPLC based equilibrium dialysis method; assay type: ADME, cell-free
# Procedure, shortened: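 Human plasma was tested by rapid equilibrium dialysis at a final compound concentration of 20 μM. Dialysis ran 2 h at 37 °C on an orbital shaker. Samples were quenched in acetonitrile with internal standard and quantified by UPLC with MRM detection. Triplicate, each measured in duplicate.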
# [27] = system: Streptococcus oralis; assay: Antibacterial activity against Streptococcus oralis ATCC 9811 incubated for 16 to 20 hrs by microdilution method; assay type: functional; procedure, shortened: as §1
# [28] = system: Staphylococcus aureus; assay: […] activity against multidrug resistant Staphylococcus aureus ATCC 27660; assay type: functional; conditions: read-out: MBC99.9
# [29] = system: Staphylococcus aureus; assay: Antibacterial activity against mecA-positive multidrug resistant Staphylococcus aureus NRS119 incubated for 16 to 20 hrs by microdilution method; assay type: functional
smiles,measurement,setting,value
C#Cc1ccc(/C=C/c2nc3ccccc3c(=O)n2-c2cccc(C(=O)O)c2)cc1,MIC,[1],0.03 µg/mL
same,MIC,[2],128 µg/mL
same,MIC,[3],0.5 µg/mL
same,MIC,[4],≥ 16 µg/mL
same,MIC,[5],≥ 16 µg/mL
same,MIC,[6],0.03 µg/mL
same,MIC,[7],0.25 µg/mL
same,MBC,[8],0.125 µg/mL
same,MIC,[9],128 µg/mL
same,Activity,[10],<=500 CFU/ml
same,AUClast,[11],1540 µg·min/mL
same,MIC,[12],0.008 µg/mL
same,IC50,[13],82 µg/mL
same,MIC,[14],≥ 16 µg/mL
same,MIC,[15],0.06 µg/mL
same,MIC,[16],128 µg/mL
same,MIC,[17],0.5 µg/mL
same,MIC,[18],128 µg/mL
same,MIC,[19],> 128 µg/mL
same,MIC,[20],≥ 16 µg/mL
same,MIC,[21],≥ 16 µg/mL
same,Activity,[22],< 1%
same,MIC,[23],> 128 µg/mL
same,Efficacy,[24],>50%
same,MBC,[25],0.5 µg/mL
same,PPB,[26],99.6%
same,MIC,[27],128 µg/mL
same,MBC,[28],1 µg/mL
same,MIC,[29],0.06 µg/mL
